Screening data deposited in PubChem by The Scripps Research Institute Molecular Screening Center.
DNA FID counter-1 = compounds displacing fluorescent DNA intercalator, primary screen, artefact control for HCV NS3 helicase inhibitor project, biochemical, FID fluorescence | DNA fluorescent intercalator displacement | inhibition, % at 7.9 µM | 0.17% of 290,000 active | AID 1845, 2009;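 further: 0% = vehicle and 100% = reference compound; higher means more ethidium bromide displaced from hairpin DNA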
ZTA counter = ZTA (EBV) inhibition in EBNA-1 counter-screen; P03206; ZTA-DNA binding, fluorescence polarization; inhibition, % at 11 µM; 0.15% of 320,000 active; AID 2234; in the data active means inhibition above about 33%
Target sequence (P03206 whole entry, looked up): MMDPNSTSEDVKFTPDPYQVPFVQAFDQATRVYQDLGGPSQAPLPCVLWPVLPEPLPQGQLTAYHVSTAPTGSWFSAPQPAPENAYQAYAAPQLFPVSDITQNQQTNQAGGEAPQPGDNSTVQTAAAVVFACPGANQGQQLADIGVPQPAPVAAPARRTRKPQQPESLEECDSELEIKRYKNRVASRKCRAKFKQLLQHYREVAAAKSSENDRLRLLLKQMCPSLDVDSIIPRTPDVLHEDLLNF
GPR7 antagonist = GPR7 receptor antagonists, primary screen, cell-based, fluorescence, single concentration. inhibition, % at 4.4 µM. AID 1861, 2009. GPR7-expressing cells, fluorescence antagonist assay. 1.1% of 290,000 active; in the data active means inhibition above about 16%, passing the limit was not always enough;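 further: cells stimulated with the agonist NPW; 0% = agonist with vehicle and 100% = vehicle without agonist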
Target sequence (P48145 whole entry, looked up): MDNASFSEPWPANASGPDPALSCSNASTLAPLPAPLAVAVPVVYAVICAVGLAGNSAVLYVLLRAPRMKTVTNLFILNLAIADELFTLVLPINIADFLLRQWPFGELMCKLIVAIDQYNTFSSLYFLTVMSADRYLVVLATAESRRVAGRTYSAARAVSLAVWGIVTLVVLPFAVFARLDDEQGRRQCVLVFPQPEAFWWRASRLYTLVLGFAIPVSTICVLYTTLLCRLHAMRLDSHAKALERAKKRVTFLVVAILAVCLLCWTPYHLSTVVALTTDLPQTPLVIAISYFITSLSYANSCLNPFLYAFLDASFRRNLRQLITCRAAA
HCV NS3 hel inh = inhibitors of HCV NS3 helicase, primary screen, biochemical, Cy5 molecular beacon fluorescence | 0.56% of 290,000 active | Hepatitis C virus NS3 helicase | inhibition, % at 10.9 µM | AID 1800, 2009 | NS3 helicase DNA unwinding;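 active means inhibition above the mean of all tested compounds plus 3 SD, set per campaign, cut at about 35% in these data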;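 further: 0% = DMSO wells and 100% = thioflavine S control wells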
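System: Hepatitis C virus NS3 helicase domain fragment enzyme | Reagent: Annealed dual-labelled DNA beacon duplex, ATP-started | Compound dosing: 10.9 µM single point, 0.8% DMSO | Incubation: 1 h reaction at 25 °C, ATP-initiated | Technique: Cy5 fluorescence | Evaluation: Percent inhibition from t60/t0 fluorescence ratio | Benchmarks: Low DMSO, high thioflavine S at 110 µM | Replication: Singlicate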
EBNA-1 inh = EBNA-1 DNA-binding inhibitors, primary screen, biochemical, fluorescence polarization; AID 1950, 2009; 0.34% of 300,000 active; inhibition, % at 14.8 µM; in the data active means inhibition above about 28%
NS3 helicase cf = HCV NS3 helicase inhibitors, retest, confirmation, biochemical, Cy5 molecular beacon fluorescence, triplicate. shares compounds with HCV NS3 hel inh. NS3 helicase DNA unwinding. inhibition, % at 10.9 µM. 31% of 1,600 active;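 active means inhibition above the mean of all tested compounds plus 3 SD, cutoff set per campaign, cut at about 36% in these data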
DNA FID counter-2 = compounds displacing fluorescent DNA intercalator, artefact control for HCV NS3 helicase inhibitor project, biochemical, FID fluorescence, triplicate; 4% of 1,600 active; DNA fluorescent intercalator displacement; inhibition, % at 7.9 µM; shares compounds with HCV NS3 hel inh;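 further: 0% = vehicle and 100% = reference compound; higher means more displacement of ethidium bromide from the DNA hairpin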
The depositor's hits bear a star; x = no result shown; ! = not confirmed by another sample. Most compounds without a hit are left out; they make up all but 2% or so of the library. Unless noted, no stated cut-off is given here; in the data, active means inhibition above about 37%; inactive means the rest.

SMILES | DNA FID counter-1 | ZTA counter | GPR7 antagonist | HCV NS3 hel inh | EBNA-1 inh | others
Cc1ccccc1-n1c(O)c(C=Nc2ccc3c(c2)OCO3)c(=O)[nH]c1=O | -12 | -5 | -9 | 37* | 2 | NS3 helicase cf=-14;DNA FID counter-2=1
CN1CCC(N(C)c2nc(-c3ccccc3)nc3ccccc23)CC1 | 63* | -4 | -1 | 35 | 8
CCC(c1ccc(C)cc1)N1C(=O)C2C3CCC(O3)C2C1=O (configuration not stated) | x | -11 | x | x | x
Cc1cccc(N2C(=O)NC(=O)/C(=C/c3ccc(-c4ccc(C(=O)O)c(Cl)c4)o3)C2=O)c1 | -22 | -7 | -7 | 37* | -8 | NS3 helicase cf=-22;DNA FID counter-2=14
CN(C)c1ccc(/C=C/c2cc[n+](C)c3ccccc23)cc1 | 17 | x | -3 | -2 | x
CCSC(=O)N1CCCCCC1 | x | -4 | x | x | x
O=C(N/N=C/c1c(O)n(CCc2ccccc2)c(=O)[nH]c1=O)c1ccncc1 | -20 | 10 | 7 | 13 | -5
O=C(c1ccccc1)c1cn(CC(=O)N2CCOCC2)c2ccccc12 | -9 | 16 | 1 | 57* | 9 | NS3 helicase cf=-7;DNA FID counter-2=3
CN(C)[C@@H]1C(=O)C(C(N)=O)=C(O)[C@@]2(O)C(=O)C3=C(O)c4c(O)ccc(Cl)c4[C@@](C)(O)[C@H]3C[C@@H]12 | -10 | -14 | 1 | 48* | -8 | NS3 helicase cf=7;DNA FID counter-2=20
NC(Cc1cc(O)c(O)cc1O)C(=O)O (configuration not stated) | x | 49* | x | x | 90*
CN[C@@H]1C[C@@H](c2ccc(Cl)c(Cl)c2)c2ccccc21 | 22 | 8 | 47* | -63 | 3
O=C1NC(=S)N(c2ccccc2)C(=O)/C1=C/c1ccco1 | -7 | 21 | -13 | 41* | 5 | NS3 helicase cf=69*;DNA FID counter-2=0
CC(C)OCCCNC(=O)c1c(N)n(CC2CCCO2)c2nc3ccccc3nc12 (configuration not stated) | -16 | 19 | 15* | 3 | 13
C[n+]1ccc(-c2cc[n+](C)cc2)cc1 | x | 6 | x | x | 3
O=C1NC(=O)N(c2ccc3c(c2)OCO3)C(=O)/C1=C\c1ccc(-c2ccccc2C(=O)O)o1 | -21 | 1 | -19 | 24 | -11
CCCc1cc(=O)oc2cc(OCC(=O)N3CCC(C(=O)O)(c4ccccc4)CC3)ccc12 | -23 | 3 | 12 | 49* | 0 | NS3 helicase cf=-24;DNA FID counter-2=-26
COC(=O)C1=C(c2ccc(OC(F)(F)F)cc2)C[C@@H]2CC[C@H]1N2C(=O)NCc1cc(C)oc1C(F)(F)F | x | -6 | x | x | x
CCOC(=O)c1c(C)n(Cc2ccccc2)c2ccc(OCC(O)CNC(C)(C)C)cc12 (configuration not stated) | 18 | 1 | 20 | -75 | -12
CC(=O)NCCc1c[nH]c2ccccc12 | -8 | -4 | -2 | -14 | 5
CCCc1cc(=O)oc2cc(OCC(=O)N3CCN(Cc4ccc5c(c4)OCO5)CC3)ccc12 | -15 | -11 | -7 | -10 | 5
O=C1NC(=O)N(Cc2ccco2)C(=O)/C1=C\c1cccn1CCOc1ccc(Cl)cc1 | -22 | 16 | 2 | 44* | -1 | NS3 helicase cf=25;DNA FID counter-2=-5
O=C1C2CCCN2C(c2cccc(Cl)c2)N1c1ccccn1 (configuration not stated) | 38* | 10 | -12 | 12 | 3
COC(=O)C1=C(c2ccc(F)cc2F)C[C@@H]2CC[C@H]1N2C(=O)NC1Cc2ccccc2C1 | x | -8 | x | x | x
CCn1c(O)c(C=Nc2ccc(N3CCOCC3)c(Br)c2)c(=O)n(CC)c1=S | -2 | -1 | -9 | 0 | -10
COc1cc2c(cc1OC)-c1c3c(cc4c1[C@@H](C2)N(C)CC4)OCO3 | 67* | -18 | -8 | 5 | -4
SMILES | DNA FID counter-1 | ZTA counter | GPR7 antagonist | HCV NS3 hel inh | EBNA-1 inh | others
N#CC(C#N)=NNc1ccc(-n2ccc(C(F)(F)F)n2)cc1 | -15 | -2 | 26* | -9 | 18
COC(=O)C1=C(c2ccc(C(C)=O)cc2)C[C@@H]2CC[C@H]1N2C(=O)NCc1ccc(C(F)(F)F)cc1 | x | -7 | x | x | x
CC(C)CC(C)N (configuration not stated) | x | 9 | x | x | x
COC(=O)C1=C(c2cccc(Cl)c2)C[C@@H]2CC[C@H]1N2C(=O)N1CCCC1 | x | 7 | x | x | x
CN(C)[C@@H]1C(=O)C(C(N)=O)=C(O)[C@@]2(O)C(=O)C3=C(O)c4c(O)cccc4[C@@](C)(O)[C@H]3[C@H](O)[C@@H]12 | -9 | 8 | -8 | 36* | 30*! | NS3 helicase cf=97*;DNA FID counter-2=18
Cc1cc(C)n(-c2ccc(NN=C(C#N)C#N)cc2)n1 | -8 | -20 | 1 | -1 | 1
COc1cc2c(cc1OC)-c1c(OC)c(OC)cc3c1C(C2)N(C)CC3 (configuration not stated) | 24 | 8 | -8 | 8 | 9
O=C(N/N=C/c1c(O)n(CCc2ccc(F)cc2)c(=O)[nH]c1=O)c1ccncc1 | -31 | 22 | 17 | 38* | -1 | NS3 helicase cf=-6;DNA FID counter-2=-13
Cc1cccc(NC(=O)COC(=O)c2cc(C)n(C3CC3)c2C)c1 | x | 4 | x | x | x
O=C1NC(=O)N(Cc2ccco2)C(=O)/C1=C/c1ccc(-c2cccc([N+](=O)[O-])c2)o1 | 1 | -13 | -8 | 39* | -7 | NS3 helicase cf=66*;DNA FID counter-2=18
CC(C)n1c(=O)c(C=Nc2ccc(F)cc2)c(O)n(Cc2ccco2)c1=O | -43 | -5 | -7 | 48* | -5 | NS3 helicase cf=-5;DNA FID counter-2=5
COc1cccc(N2C(=O)/C(=C/c3ccc(C)o3)C(=O)NC2=S)c1 | -17 | -8 | 5 | 36* | -6 | NS3 helicase cf=59*;DNA FID counter-2=-14
COC(=O)C1=C(c2c(C)noc2C)C[C@@H]2CC[C@H]1N2C(=O)NCc1ccco1 | x | 9 | x | x | x
Cc1cnc(-n2c(=S)[nH]c3ccccc3c2=O)s1 | x | 12 | x | x | x
CCN(CC)c1ccc(N=Cc2c(O)n(-c3ccccc3C)c(=O)[nH]c2=O)cc1 | -14 | 32 | -10 | 34 | -7
COc1cc2c(cc1OC)[C@@H]1C(=O)c3ccc4c(c3O[C@@H]1CO2)C[C@H](C(C)C)O4 | -33 | 6 | 21* | -7 | 1
CC(=O)c1ccc2c(c1)C1C(Cl)C(Sc3ccccc3[N+](=O)[O-])CC1C(C(=O)O)N2 (configuration not stated) | -3 | -9 | -10 | 41* | -16 | NS3 helicase cf=52*;DNA FID counter-2=7
C=CCn1c(O)c(C(C)=Nc2ccc(N(C)C)cc2)c(=O)[nH]c1=O | -7 | 150* | 23 | 25 | 58*
O=C1NC(=S)N(Cc2ccco2)C(=O)/C1=C\c1cccs1 | -6 | x | -6 | 52* | x | NS3 helicase cf=77*;DNA FID counter-2=21
CC[n+]1c(/C=C/N(C)c2ccccc2)sc2ccc(Cl)cc21 | -3 | 7 | -4 | -3 | -4
